Assay results reported in ChEMBL document CHEMBL1649381, “Domino approach to 2-aroyltrimethoxyindoles as novel heterocyclic combretastatin A4 analogues” (Eur J Med Chem, 2011).

What was measured:
B16 = experiment: Cytotoxicity against mouse B16 cells assessed as reduction in cell viability after 48 hrs by MTT assay; type: functional, cell-based; settings: B16, 48 h
Summary of the method: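 B16 cells kept in DMEM with 2 mM L-glutamine, 10% FBS, penicillin/streptomycin at 37 °C, 5% CO2. After 48 h exposure, MTT was read at 562 nm with background subtracted. IC50 is the mean of three independent experiments.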

[1] = Inhibition of tubulin polymerization by DAPI fluorescent assay
Summary of the method: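 Tubulin (97% pure, 1 mg/ml final) in PME buffer (100 mM PIPES, 1 mM MgSO4, 2 mM EGTA) with DAPI and graded compound, colchicine as internal control. Preincubated 45 min at room temperature, then polymerization started by adding 1 mM GTP. Run 2 h at 37 °C with fluorescence excitation at 360 nm. IC50 taken from a semi-log plot of % inhibition against concentration.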

HCT-116 = experiment: Antiproliferative activity against human HCT116 cells after 72 hrs by MTS assay; type: functional, cell-based; settings: HCT-116, 72 h
Summary of the method: (§1)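 Cells grown in RPMI 1640 with 10% fetal calf serum, streptomycin and fungizone at 37 °C, 5% CO2. MTS reagent was added for 2 h and absorbance read at 490. IC50 is the concentration giving 50% growth inhibition.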

HCT-15 = experiment: Antiproliferative activity against human HCT15 cells after 72 hrs by MTS assay; type: functional, cell-based; settings: HCT-15, 72 h; summary of the method: as §1
HT-29 = experiment: Antiproliferative activity against human HT-29 cells after 72 hrs by MTS assay; type: functional, cell-based; settings: HT-29, 72 h; summary of the method: as §1

SMILES | IC50 (B16) [µM] | IC50 [1] [µM] | IC50 (HCT-116) [µM] | IC50 (HCT-15) [µM] | IC50 (HT-29) [µM]
COc1cc2[nH]c(C(=O)c3ccccc3)cc2c(OC)c1OC | 45 | > 20 |  |  | 
COc1ccc(C(=O)c2cc3c(OC)c(OC)c(OC)cc3[nH]2)cc1 | > 50 | 9 | 4.2 | 0.45 | 1.24
COc1ccc(C(=O)c2cc3c(OC)c(OC)c(OC)cc3[nH]2)cc1F | 16 | > 20 |  |  | 
COc1cc2[nH]c(C(=O)c3ccc(C)cc3)cc2c(OC)c1OC | 10 | 4 | 2.8 | 0.61 | 1.09
COc1cc2[nH]c(C(=O)c3ccc(C)c(N)c3)cc2c(OC)c1OC | 36 | 10 | 2 | 0.32 | 0.99
COc1ccc(C(=O)c2cc3c(OC)c(OC)c(OC)cc3[nH]2)cn1 | > 50 | 15 |  |  | 
COc1cc2[nH]c(C(=O)/C=C/c3ccccc3)cc2c(OC)c1OC | 16 | > 20 |  |  | 
COc1cc2cc(C(=O)c3ccccc3)[nH]c2c(OC)c1OC | > 50 | 9 | > 50 | > 50 | > 50
COc1ccc(C(=O)c2cc3cc(OC)c(OC)c(OC)c3[nH]2)cc1 | > 50 | 12 |  |  | 
COc1ccc(C(=O)c2cc3cc(OC)c(OC)c(OC)c3[nH]2)cc1F | > 50 | 20 |  |  | 
COc1cc2cc(C(=O)c3ccc(C)cc3)[nH]c2c(OC)c1OC | 10 | > 20 | > 50 | > 50 | > 50
COc1ccc(C(=O)c2cc3cc(OC)c(OC)c(OC)c3[nH]2)cn1 | > 50 | 18 |  |  | 
COc1cc2cc(C(=O)/C=C/c3ccccc3)[nH]c2c(OC)c1OC | 33 | 18 |  |  | 
COc1ccc(/C=C\c2cc(OC)c(OC)c(OC)c2)cc1O [COMBRETASTATIN A4] | 0.005 | 0.27 | 0.001 | 0.001 | 0.013
